Columns and labels:
HCT-116 [1] = experiment: Antiproliferative activity against human HCT116 cells assessed as reduction in cell growth measured after 72 hrs by CCK8 assay; format: functional, cell-based; conditions: HCT-116, 72 h
[2] = target: T1, Aurora kinase A (Homo sapiens) (UniProt O14965); experiment: Inhibition of Aurora A phosphorylation in human K562 cells incubated for 48 hrs by Western blot analysis; format: cell-based; conditions: dose 1-20 µM
T1 sequence (whole entry): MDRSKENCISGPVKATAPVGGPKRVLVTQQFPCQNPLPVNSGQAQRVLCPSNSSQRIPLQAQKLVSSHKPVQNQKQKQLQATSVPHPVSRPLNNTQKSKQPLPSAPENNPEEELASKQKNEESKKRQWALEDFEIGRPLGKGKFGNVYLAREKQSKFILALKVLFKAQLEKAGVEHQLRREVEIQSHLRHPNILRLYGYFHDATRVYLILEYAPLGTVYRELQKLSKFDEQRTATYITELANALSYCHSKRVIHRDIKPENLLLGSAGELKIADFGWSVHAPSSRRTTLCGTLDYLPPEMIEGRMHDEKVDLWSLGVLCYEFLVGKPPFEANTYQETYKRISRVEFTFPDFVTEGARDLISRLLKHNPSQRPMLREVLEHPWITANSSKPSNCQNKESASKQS
Method in brief: (§1)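 K562 or HCT116 cells treated 48 h at 1, 10 and 20 µM alongside untreated control; lysed in cold RIPA, protein by BCA, SDS-PAGE, nitrocellulose transfer, 5% milk block, primary antibody overnight at 4 °C, secondary 1 h; p-Aurora A, p-Aurora B, p-STAT3, p-STAT5 probed with GAPDH loading control.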

Aurora kinase B = Aurora kinase B (Homo sapiens, UniProt Q96GD4); experiment: Inhibition of Aurora B phosphorylation in human K562 cells incubated for 48 hrs by Western blot analysis; format: cell-based; conditions: dose 1-20 µM; method in brief: as §1
Aurora kinase B, sequence (Q96GD4 whole entry): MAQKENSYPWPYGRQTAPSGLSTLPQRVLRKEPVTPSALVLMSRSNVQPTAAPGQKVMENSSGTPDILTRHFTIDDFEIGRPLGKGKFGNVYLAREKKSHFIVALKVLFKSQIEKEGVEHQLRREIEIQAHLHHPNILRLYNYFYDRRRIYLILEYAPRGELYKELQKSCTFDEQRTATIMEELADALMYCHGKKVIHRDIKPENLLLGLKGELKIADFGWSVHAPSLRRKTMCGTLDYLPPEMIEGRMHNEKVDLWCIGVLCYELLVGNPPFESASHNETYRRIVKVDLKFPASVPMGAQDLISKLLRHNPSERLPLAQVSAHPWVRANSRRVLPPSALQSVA

[3] = target: T1, Aurora kinase A (Homo sapiens); experiment: Inhibition of Aurora A phosphorylation in human HCT116 cells incubated for 48 hrs by Western blot analysis; format: cell-based; conditions: HCT-116, dose 1-20 µM; method in brief: as §1
K562 [4] = experiment: Cell cycle arrest in human K562 cells assessed as accumulation of diploid cells at S phase at 1 uM incubated for 48 hrs by propidium iodide staining based flow cytometric analysis (reference value: 35.94 %); format: functional
K562 [5] = experiment: Cell cycle arrest in human K562 cells assessed as accumulation at […] phase at 20 uM incubated for 48 hrs by propidium iodide staining based flow cytometric analysis (reference value: 1.90 %); format: functional
HCT-116 [6] = experiment: Cell cycle arrest in human HCT116 cells assessed as accumulation at […] phase at 10 uM incubated for 48 hrs by propidium iodide staining based flow cytometric analysis (reference value: 2.01 %); format: functional

IC50 (HCT-116 [1]): 15.1 µM | inhibition [2]: Dose-dependent effect | inhibition (Aurora kinase B): Dose-dependent effect | inhibition [3]: Dose-dependent effect
SMILES: O=C(Nc1c[nH]nc1-c1nc(-c2ccc(CN3CCOCC3)cc2)c[nH]1)c1cccc(Cl)c1
Activity (K562 [4]): 35.82% | Activity (K562 [5]): 2.06% | Activity (HCT-116 [6]): 2.01%
